Statin myotox sup: protects C2C12 myotubes from simvastatin toxicity | ATP luminescence, 48 h; scaled: DMSO 0, geranylgeraniol control 100 | rescue of ATP level, % at 7.49 µM | 0.78% of 330,000 active | AID 602340;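 active means mean ATP rescue above about 67%, or every replicate alone reaching that limit, limit read from the data, passing the limit was not always enough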;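 further: myotubes were challenged with 10 µM simvastatin during compound exposure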
ERp5 block: blocks human ERp5 reductase activity on insulin; Q15084; AID 651711; ERp5 insulin aggregation, absorbance 650 nm, 90 min; inhibition, % at 9.99 µM; 0.05% of 350,000 active;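 active means mean replicate inhibition above about 25%, with every replicate also reaching it, limit read from the data, passing the limit was not always enough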
Target sequence (Q15084 whole entry, looked up): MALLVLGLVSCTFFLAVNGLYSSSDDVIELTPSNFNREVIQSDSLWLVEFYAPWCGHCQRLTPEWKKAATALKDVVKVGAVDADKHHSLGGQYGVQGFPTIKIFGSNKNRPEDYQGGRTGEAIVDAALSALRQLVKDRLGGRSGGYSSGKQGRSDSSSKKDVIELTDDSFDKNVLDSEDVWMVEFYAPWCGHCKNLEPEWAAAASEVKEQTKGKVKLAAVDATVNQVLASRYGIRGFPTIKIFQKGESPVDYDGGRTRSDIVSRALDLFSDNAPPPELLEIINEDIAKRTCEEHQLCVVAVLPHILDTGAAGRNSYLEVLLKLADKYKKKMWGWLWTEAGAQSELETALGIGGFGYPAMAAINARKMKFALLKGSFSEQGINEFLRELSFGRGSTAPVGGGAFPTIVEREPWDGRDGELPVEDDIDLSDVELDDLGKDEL
CFTR F508del cor: correctors of CFTR F508del function in bronchial epithelial cells | CFBE cells, YFP halide quenching; stimulated with forskolin plus potentiator P3; % fluorescence drop versus neutral controls | activity (quench increase), % at 7.58 µM | 0.36% of 350,000 active;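 active means mean added fluorescence quench of at least 8% versus neutral control, with both replicates also reaching 8%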;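 further: cells transiently co-express mutant CFTR-F508del with the halide-sensitive YFP; corrector assay measuring rescue of mutant channel to the surface after 24 h compound exposure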
PDI inh: PDI (human) enzyme inhibition; AID 588391; inhibition, % at 10 µM; PDI insulin aggregation turbidity, A650, 90 min; 0.052% of 350,000 active;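 active means mean inhibition across replicates of 30% or more, whatever share of single replicates reach that level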
Cneo AK release: causes C. neoformans cell lysis; adenylate kinase release luminescence, 4 h; normalised: neutral wells 0, clomiphene wells 100; lysis activity, % at 15 µM; 0.2% of 360,000 active; AID 651654;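 active means mean lysis activity across replicates of at least 80%, whatever share of replicates individually reach that level; inactive means mean lysis activity below 80%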
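Material: C. neoformans cells; Schedule: 4 h static compound exposure, 37 °C, read 1 h post-reagent; Measured by: adenylate kinase release luminescence; Read-out: signal increase indicating cell lysis; Controls: Clomiphene as positive lysis control.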
DENV2 CPE rescue: DENV2-induced cell death inhibition | DENV2-infected cells, cytopathic effect rescue, plate reader | AID 651640 | 1.7% of 350,000 active | CPE inhibition, % at 9.99 µM; in the data active means CPE inhibition above about 20%, passing the limit was not always enough; tested in BHK-21 cells;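 further: 0% = median of neutral control wells and 100% = median of positive control wells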
* marks the source's active call; other numbers are inactive results; ? = inconclusive; / = no result shown; ! = not active in a repeat. In the library only some 2.3% were active in any assay of this set; here they are far more common.

SMILES	Statin myotox sup	ERp5 block	CFTR F508del cor	PDI inh	Cneo AK release	DENV2 CPE rescue
C/C=C/c1ccc([C@H]2[C@@H](CO)N(C(=O)CC)[C@@H]2CN(C)C(=O)NC(C)C)cc1	/	-2	-2	/	/	?
O=C([C@@H]1[C@@H](CO)[C@@H]2Cn3c(ccc(-c4ccncc4)c3=O)[C@H]1N2Cc1cccnc1)N1CCOCC1	3	0	1	/	3	-6
COC(=O)C1=C(C)N(c2ccc(F)cc2)/C(=C/c2ccc(O)cc2)C1=O	115*	1	0	7	1	4
Cc1cc(Cl)ccc1OCC(=O)Nc1ccccc1C(=O)N1CCOCC1	0	-8	0	5	0	-2
COc1ccc(S(=O)(=O)Nc2ccc3c(c2)C(=O)N([C@@H](C)CO)C[C@H](C)[C@H](CN(C)Cc2ccncc2)OCCCC[C@H](C)O3)cc1	/	1	-3	/	50	106*
COc1ccc(OC)c(NC(=O)NNS(=O)(=O)c2ccc(C)cc2C)c1	/	-7	1	-2	2	23*
CS(=O)(=O)N1CCc2cc(C(=O)N3CCOCC3)ccc21	98*	/	/	9	1	/
O=C(Nc1ccc2c(c1)OCCO2)c1cccc(C(=O)Nc2ccc3c(c2)OCCO3)c1	-31	5	-4	-5	-2	26*
Cc1noc(C)c1S(=O)(=O)Nc1ccc2c(c1)C(=O)N([C@@H](C)CO)C[C@@H](C)[C@H](CN(C)Cc1ccc(Cl)c(Cl)c1)OCCCC[C@@H](C)O2	121*	-1	-2	/	4	-2
CC(C)NC(=O)Nc1ccc2c(c1)C(=O)N([C@@H](C)CO)C[C@@H](C)[C@@H](CN(C)Cc1ccc(C(=O)O)cc1)O2	-2	3	-1	/	-4	25*
Cn1cc(Br)c(C(=O)NC(=S)N2CCN(c3ccccn3)CC2)n1	/	-1	0	-1	/	?
COc1cc(OC)cc(C(=O)N2c3ccc(F)cc3CCC2C)c1 (stereo not drawn)	90*	/	/	-11	0	/
CC(C)CC#Cc1ccc([C@H]2[C@H](CO)N3C(=O)CN(C(=O)Nc4cc(F)ccc4F)C[C@@H]23)cc1	/	2	11*	/	/	12
CCCNC(=O)N1[C@H](CO)[C@@H](c2ccccc2)C12CN(C(=O)C1CCCCC1)C2	/	1	-1	/	/	85*
Cc1cc(C(=O)N/N=C/c2ccc([N+](=O)[O-])cc2)c2ccccc2n1	-24	0	14*	2	-4	-5
COc1ccc(-c2ccc3c(c2)O[C@H](CN(C)CC2CCOCC2)[C@H](C)CN([C@@H](C)CO)S3(=O)=O)cc1	15	5	-4	/	3	-6
C[C@@H]1CN([C@H](C)CO)S(=O)(=O)c2ccc(-c3cccnc3)cc2O[C@@H]1CN(C)C(=O)CN(C)C	-6	-4	1	/	-3	12
COc1ccc(S(=O)(=O)Nc2ccc3c(c2)C(=O)N([C@H](C)CO)C[C@H](C)[C@@H](CN(C)C(=O)Nc2ccccc2)O3)cc1	1	0	-1	-2	0	4
COc1ccc2c3c([nH]c2c1)[C@@H](CO)N(C(=O)C1CCCC1)CC31CCN(S(C)(=O)=O)CC1	/	-7	-3	/	/	1
CCN(CC)S(=O)(=O)c1ccc(NC(=O)COC(=O)CNC(=O)C2CCCCC2)cc1	-2	1	-1	5	3	63*
Cc1noc(C)c1S(=O)(=O)Nc1ccc2c(c1)C(=O)N([C@H](C)CO)C[C@H](C)[C@H](CN(C)Cc1ccc(C(=O)O)cc1)OCCCC[C@H](C)O2	/	-2	0	/	-1	-3
COc1cccc(NC(=O)N(C)C[C@H]2OCc3ccccc3-c3c(n(C)c4ccccc34)C(=O)N([C@@H](C)CO)C[C@@H]2C)c1	/	-3	-1	/	0	-1
O=C(C[C@H]1CC[C@H]2[C@@H](COC[C@H](O)CN2S(=O)(=O)c2ccc(F)cc2)O1)NCC1CCCCC1	9	-4	3	/	5	?
COc1ccc(NC(=O)Nc2ccc3c(c2)C(=O)N([C@@H](C)CO)C[C@@H](C)[C@H](CN(C)Cc2ccc(C(F)(F)F)cc2)OCCCC[C@@H](C)O3)cc1	-59	-12	-3	/	49	-13
C[C@@H]1CCCCO[C@H](CN(C)Cc2ccc(C(F)(F)F)cc2)[C@@H](C)CN([C@H](C)CO)C(=O)c2cc(NC(=O)Cc3ccccc3)ccc2O1	-6	/	-3	/	-4	-2
SMILES	Statin myotox sup	ERp5 block	CFTR F508del cor	PDI inh	Cneo AK release	DENV2 CPE rescue
COCc1cc(=O)[nH]c(SCC(=O)Nc2ccccc2)n1	102*	/	/	1	-1	/
CCOc1ccc(C(=O)N[C@H](C(=O)Nc2cccc(S(=O)(=O)N3CCCCC3)c2)C(C)C)cc1	/	8	15*	-9	1	9
C[C@@H]1CCCCO[C@@H](CN(C)C(=O)NC2CCCCC2)[C@H](C)CN([C@H](C)CO)C(=O)c2cc(NC(=O)Nc3ccc(F)cc3)ccc2O1	/	0	3	/	0	-5
c1ccc2c(c1)ncn2-c1ncnc2sc3c(c12)CCCC3	-8	/	/	-3	-2	/
COc1ccccc1/C=N/NC(=O)c1cc2c(OC)c(OC)ccc2[nH]1	-7	-6	9.3*	-2	1	8
CN1C(=O)c2cc(NC(=O)NCc3ccccc3)ccc2OC[C@H]2O[C@H](CC(=O)NCC3CCCCC3)CC[C@@H]21	27	-2	-1	/	3	17
C[C@@H]1CN([C@@H](C)CO)C(=O)c2cc(NC(=O)Nc3cccc4ccccc34)ccc2O[C@@H](C)CCCCO[C@@H]1CN(C)S(=O)(=O)c1ccccc1	/	3	5	/	1	?
O=C(Nc1ccccc1F)N1CC(=O)N2[C@H](CO)[C@@H](c3ccc(-c4ccccc4)cc3)[C@H]2C1	/	-3	-1	/	/	43*
O=C(Nc1ccccc1C(=O)N1CCOCC1)c1ccc(Br)cc1	2	/	/	-1	1	/
CCOC(=O)C1(CCOC)CCN(Cc2nc(-c3cccs3)oc2C)CC1	86*	5	-3	10	4	15
CC(C)C[C@H](NC(=O)c1[nH]cnc1C(=O)N[C@@H](Cc1ccccc1)C(=O)OCc1ccccc1)C(=O)OCc1ccccc1	137*	-10	1	0	0	7
C[C@@H]1CN([C@H](C)CO)C(=O)Cc2cc(NC(=O)CCCCCC(=O)Nc3ccccc3N)ccc2O[C@H]1CN(C)CC1CCCCC1	88*	9	-1	/	-6	-11
C[C@H](CO)N1C[C@H](C)[C@@H](CN(C)C(=O)c2ccc(F)cc2)Oc2ncc(-c3ccc(F)cc3)cc2C1=O	2	-4	0	/	8	48*

Compound activity deposited in PubChem BioAssay by Broad Institute.
